# Test results from ChEMBL document CHEMBL4257516, “Synthesis and cellular penetration properties of new phosphonium based cationic amphiphilic peptides” (Medchemcomm, 2018).
# The source made the active and inactive calls. The calls are words filed in the database; no cut-off is given here. Residues, ends and D or L forms follow the SMILES beside them. *: point of attachment. BODIPY(FL) = CC1=CC(C)=[N+]2C1=Cc1ccc(CCC(=O)*)n1[B-]2(F)F; Propyl(3-PMe3+) = C[P+](C)(C)CCC*; CH2CH2P(+)Me3 = C[P+](C)(C)CC*
# How the values were obtained:
# [1] = Drug uptake in membrane containing structure of human MCF7 cells at 20 uM after 3 hrs by DAPI/rhodamine phalloidin staining-based fluorescence microscopic method; format: ADME, cell membranes; conditions: mcf7, 3 h
# How it was run: (§1)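 MCF7 cells incubated with 20 μM BODIPY-Fl-labelled peptides (label coupled at the N-terminus) using a slightly modified literature protocol. Nuclei counterstained with DAPI and actin cytoskeleton with rhodamine phalloidin. Imaged by fluorescence microscopy; green, blue and red channels merged to localise peptide. Free BODIPY ligand served as control for green signal.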
# MCF7 = assay: Binding affinity to actin in human MCF7 cells at 20 uM after 3 hrs by DAPI/rhodamine phalloidin staining-based fluorescence microscopic method; format: cell-based; how it was run: as §1
# [2] = Drug uptake in nucleus of human MCF7 cells at 20 uM after 3 hrs by DAPI/rhodamine phalloidin staining-based fluorescence microscopic method; format: ADME, subcellular; conditions: mcf7, 3 h
# How it was run: (§2)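 Peptides labelled at the N-terminus with BODIPY-Fl; MCF7 cells incubated with 20 μM labelled peptide by a modified literature protocol. Imaged by fluorescence microscopy with DAPI for nuclei and rhodamine phalloidin for cytoskeleton. Green, blue and red images were merged to localise the peptide. Free BODIPY ligand served as a control for green signal.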
# [3] = Drug uptake in cytoplasm of human MCF7 cells at 20 uM after 3 hrs by DAPI/rhodamine phalloidin staining-based fluorescence microscopic method; format: ADME, subcellular; conditions: mcf7, 3 h; how it was run: as §2
# [4] = Drug uptake in golgi apparatus of human MCF7 cells at 20 uM after 3 hrs by DAPI/rhodamine phalloidin staining-based fluorescence microscopic method; format: ADME, subcellular; conditions: mcf7, 3 h; how it was run: as §2
# [5] = Hemolytic activity in horse erythrocytes at 512 uM after 1 hr relative to control; format: ADME, cell-based, Equus caballus, Erythrocyte; conditions: read-out: Activity
# How it was run: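 Horse erythrocytes exposed to peptides (TFA salts, C-terminal amide, free N-terminus) at 512 μM; haemolysis as percent, triplicate determinations, reported as mean ± SEM.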
# [6] = Cytotoxicity against HEK293 cells assessed as cell viability at 256 uM after 24 hrs by Alamar blue assay relative to control; format: cell-based; conditions: human, read-out: Activity
# How it was run: (§3)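 HEK 293 cells exposed to peptides (TFA salts, C-terminal amide, free N-terminus) at 256 and 512 μM; viability as percent, run in triplicate, reported as mean ± SEM.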
# Escherichia coli = assay: Antibacterial activity against extended-spectrum beta-lactamases producing Escherichia coli clinical strain 64771 after overnight incubation by microbroth dilution assay; format: functional
# [7] = Cytotoxicity against HEK293 cells assessed as cell viability at 512 uM after 24 hrs by Alamar blue assay relative to control; format: cell-based; conditions: human, read-out: Activity; how it was run: as §3
Compound,Activity (MCF7),Drug uptake [2],Drug uptake [3],other results
CC[C@H](C)[C@H](NC(=O)[C@H](Cc1c[nH]c2ccccc12)NC(=O)[C@H](CSCC[P+](C)(C)C)NC(=O)[C@H](Cc1c[nH]c2ccccc12)NC(=O)[C@H](Cc1c[nH]c2ccccc12)NC(=O)[C@H](CSCC[P+](C)(C)C)NC(=O)[C@H](CSCC[P+](C)(C)C)NC(=O)CCc1ccc2n1[B-](F)(F)[N+]1=C(C)C=C(C)C1=C2)C(=O)N[C@@H](CSCC[P+](C)(C)C)C(=O)N[C@@H](Cc1c[nH]c2ccccc12)C(N)=O.O=C([O-])C(F)(F)F.O=C([O-])C(F)(F)F.O=C([O-])C(F)(F)F.O=C([O-])C(F)(F)F ({BODIPY(FL)}-C(CH2CH2P(+)Me3)C(CH2CH2P(+)Me3)WWC(CH2CH2P(+)Me3)WIC(CH2CH2P(+)Me3)W-NH2),–,–,–,Drug uptake [1]: Active
CC[C@H](C)[C@H](NC(=O)[C@H](Cc1c[nH]c2ccccc12)NC(=O)[C@H](CSCC[P+](C)(C)C)NC(=O)[C@H](Cc1c[nH]c2ccccc12)NC(=O)[C@H](Cc1c[nH]c2ccccc12)NC(=O)[C@H](CSCCC[P+](C)(C)C)NC(=O)[C@H](CSCC[P+](C)(C)C)NC(=O)CCc1ccc2n1[B-](F)(F)[N+]1=C(C)C=C(C)C1=C2)C(=O)N[C@@H](CSCCC[P+](C)(C)C)C(=O)N[C@@H](Cc1c[nH]c2ccccc12)C(N)=O.O=C([O-])C(F)(F)F.O=C([O-])C(F)(F)F.O=C([O-])C(F)(F)F.O=C([O-])C(F)(F)F ({BODIPY(FL)}-C(CH2CH2P(+)Me3)C(Propyl(3-PMe3+))WWC(CH2CH2P(+)Me3)WIC(Propyl(3-PMe3+))W-NH2),Active,Not Active,Active,–
CC1=CC(C)=[N+]2C1=Cc1ccc(CCC(=O)N[C@@H](CSCC[P+](C)(C)C)C(=O)N[C@@H](Cc3ccccc3)C(=O)N[C@@H](Cc3ccccc3)C(=O)N[C@@H](CSCC[P+](C)(C)C)C(=O)N[C@@H](Cc3ccccc3)C(=O)N[C@@H](Cc3ccccc3)C(=O)N[C@@H](CSCC[P+](C)(C)C)C(=O)N[C@@H](Cc3ccccc3)C(=O)N[C@@H](Cc3ccccc3)C(=O)N[C@@H](CSCC[P+](C)(C)C)C(N)=O)n1[B-]2(F)F.O=C([O-])C(F)(F)F.O=C([O-])C(F)(F)F.O=C([O-])C(F)(F)F.O=C([O-])C(F)(F)F ({BODIPY(FL)}-C(CH2CH2P(+)Me3)FFC(CH2CH2P(+)Me3)FFC(CH2CH2P(+)Me3)FFC(CH2CH2P(+)Me3)-NH2),–,Active,–,Drug uptake [4]: Active
CC[C@H](C)[C@H](NC(=O)[C@H](Cc1c[nH]c2ccccc12)NC(=O)[C@H](CSCCC[P+](C)(C)C)NC(=O)[C@H](Cc1c[nH]c2ccccc12)NC(=O)[C@H](Cc1c[nH]c2ccccc12)NC(=O)[C@H](CSCCC[P+](C)(C)C)NC(=O)[C@H](CSCCC[P+](C)(C)C)NC(=O)CCC1=[N+]2C(=Cc3c(C)cc(C)n3[B-]2(F)F)C=C1)C(=O)N[C@@H](CSCCC[P+](C)(C)C)C(=O)N[C@@H](Cc1c[nH]c2ccccc12)C(N)=O.O=C([O-])C(F)(F)F.O=C([O-])C(F)(F)F.O=C([O-])C(F)(F)F.O=C([O-])C(F)(F)F ({BODIPY(FL)}-C(Propyl(3-PMe3+))C(Propyl(3-PMe3+))WWC(Propyl(3-PMe3+))WIC(Propyl(3-PMe3+))W-NH2),Active,Not Active,Active,–
CC1=CC(C)=[N+]2C1=Cc1ccc(CCC(=O)N[C@@H](CSCCC[P+](C)(C)C)C(=O)N[C@@H](Cc3ccccc3)C(=O)N[C@@H](Cc3ccccc3)C(=O)N[C@@H](CSCCC[P+](C)(C)C)C(=O)N[C@@H](Cc3ccccc3)C(=O)N[C@@H](Cc3ccccc3)C(=O)N[C@@H](CSCCC[P+](C)(C)C)C(=O)N[C@@H](Cc3ccccc3)C(=O)N[C@@H](Cc3ccccc3)C(=O)N[C@@H](CSCCC[P+](C)(C)C)C(N)=O)n1[B-]2(F)F.O=C([O-])C(F)(F)F.O=C([O-])C(F)(F)F.O=C([O-])C(F)(F)F.O=C([O-])C(F)(F)F ({BODIPY(FL)}-C(Propyl(3-PMe3+))FFC(Propyl(3-PMe3+))FFC(Propyl(3-PMe3+))FFC(Propyl(3-PMe3+))-NH2),Active,Active,–,–
H-KRWWKWIRW-NH2,–,–,–,"hemolysis at 1 h, 512 µM [5]: 14.3%; viability at 24 h, 256 µM [6]: 2%; MIC (Escherichia coli): 1.5 µM; viability at 24 h, 512 µM [7]: 0%"
